Inhibition of corepressor binding data for 44 molecules are collected here from PubChem BioAssay AID2300 (The Scripps Research Institute Molecular Screening Center, 2010).

Screen size: about 320,000 compounds; about 380 (0.12%) were called active. The entries come from a sample that favours actives as a whole. Values without a mark were called inactive.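 Rule for the calls: active = percent inhibition above the cutoff of mean plus 3 SD of all tested compounds, set per screening campaign (cut at about 20% in these data); inactive = the rest.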

For this assay, the target named is Photoreceptor-specific nuclear receptor (Homo sapiens) (UniProt Q9Y5X4). As to the kind of experiment: inhibitors of NR2E3-RetCOR corepressor binding, primary screen, NR2E3 agonist project, biochemical, TR-FRET, GST-NR2E3, biotin-RetCOR (AID 2300).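 Note: 0% = DMSO wells and 100% = biotin wells as full block of FRET.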 To be noted: 1536-well, at 4.78 µM, stronger effect = higher value. The procedure, abridged: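 System: GST-NR2E3 and biotin-RetCOR proteins; probe or stimulus: 7 nM biotin-RetCOR; doses: compound at 4.8 µM, single dose; schedule: Compound–protein incubation for 5 h at 4 °C; detection: time-resolved FRET; read-out: percent inhibition; controls: biotin wells as high control, 0.6% DMSO wells as low control; format: 1536-well plates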
Sequence of Photoreceptor-specific nuclear receptor (Homo sapiens) (Q9Y5X4 whole entry, looked up): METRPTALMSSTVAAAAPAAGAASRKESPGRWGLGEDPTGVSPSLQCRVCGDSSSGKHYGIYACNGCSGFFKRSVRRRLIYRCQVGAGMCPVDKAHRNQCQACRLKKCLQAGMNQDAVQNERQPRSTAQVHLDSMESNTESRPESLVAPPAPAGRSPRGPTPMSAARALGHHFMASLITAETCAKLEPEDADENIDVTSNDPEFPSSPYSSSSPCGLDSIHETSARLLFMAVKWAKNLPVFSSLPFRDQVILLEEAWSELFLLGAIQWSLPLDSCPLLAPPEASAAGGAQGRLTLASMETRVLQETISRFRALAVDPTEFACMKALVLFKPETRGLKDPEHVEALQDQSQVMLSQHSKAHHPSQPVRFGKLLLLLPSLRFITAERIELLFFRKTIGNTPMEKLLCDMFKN
For orientation: TR-FRET usually uses a lanthanide donor and a delayed reading to cut background.
As for `CN(CC(=O)NCc1ccc2c(c1)OCO2)CC(=O)Nc1ccc(F)c(F)c1F`, the inhibition of corepressor binding is 1.07%. For the molecule `COc1cccc(CNC(=O)c2cccnc2Sc2ccc(Cl)cc2)c1`, the inhibition of corepressor binding was 0.2%. As to `CCOc1cc(C2C(C(=O)c3ccco3)=C(O)C(=O)N2Cc2ccccc2)ccc1O` (centres undefined), the inhibition of corepressor binding is 5.32%. For `COc1ccc(C2CC(=O)Nc3sc(=N)c4c(N)c(C#N)c(N)nc4c32)cc1OC` (centres undefined), the inhibition of corepressor binding is -3.58%. On to `COc1ccc(/C=C/C(=O)NC(=S)N2CCCC(C(N)=O)C2)cc1` (centres undefined), for which the inhibition of corepressor binding was 3.08%.

Take `CCOc1ccc(CCNC(=O)C2=C(C)C(=O)OC23CCC(C)CC3)cc1OCC` (centres undefined): the inhibition of corepressor binding is -3.37%. For `COc1ccc(N2CCN(C(=O)C3CCN(S(=O)(=O)c4ccc(C)cc4)CC3)CC2)cc1`, the inhibition of corepressor binding was 6.37%.

In the case of `CC(=O)Nc1ccc(N2CCOCC2)c(C(=O)Nc2cccc(C)c2)c1`, the inhibition of corepressor binding was 0.26%. Regarding `Cc1ccc(C(=O)COC(=O)c2cccc(N3C(=O)c4c(C)nc5ccccc5c4C3=O)c2)cc1C`, the inhibition of corepressor binding is -4.34%.

As for `CCOC(=O)c1ccc(N=C2SC(C(=O)NC)CC(=O)N2CCc2ccccc2)cc1` (centres undefined), the inhibition of corepressor binding was -2.67%. On to `CN(C(=O)CSc1nnc(Nc2ccccc2)s1)C1CCS(=O)(=O)C1` (centres undefined), for which the inhibition of corepressor binding was 0.29%. For `Oc1c(Br)cc(/C=N/NC(=S)NCC2CCCO2)cc1Br` (centres undefined) the value was 1.11%. `CC1(C)Cc2ccccc2-c2[nH]c(=S)[nH]c(=O)c21`: the inhibition of corepressor binding was 49.1% (active).

Regarding `COC(=O)C1=NN(c2ccccc2)C2C(=O)N(c3ccccc3OC)C(=O)C12` (centres undefined), the inhibition of corepressor binding is -1.01%. `C=CCn1c(SCc2ccc(Cl)c(Cl)c2)nnc1C(CO)NC(=O)c1ccc(OC)cc1` (centres undefined): the inhibition of corepressor binding was -1.93%. For `COc1ccccc1C(=O)Nc1ccnn1C1CCN(Cc2cnn(C)c2)CC1`, the inhibition of corepressor binding is -1.2%.

For the molecule `Cc1cc(NC(=O)Nc2ccccc2[N+](=O)[O-])no1`, the inhibition of corepressor binding was 0.41%. For `Cc1nc(N2CCOCC2)c2c(C)c(C(=O)Nc3ccc(C(F)(F)F)cc3)sc2n1`, the inhibition of corepressor binding was -0.86%. Take `CCc1ccc(NC(=O)CN2CCC(C(=O)c3ccc(OC)cc3)CC2)cc1`: the inhibition of corepressor binding was 4.08%. Turning to `O=C(Nc1ccccn1)C1CCN(S(=O)(=O)c2ccc3c(c2)OCCO3)CC1`, the inhibition of corepressor binding was 2.07%. Regarding `O=C(c1ccc(Br)o1)N(c1ccccn1)C1CCCCC1`, the inhibition of corepressor binding was -1.56%. As for `CC(C)C[C@@H](N)c1nnc(SCC(=O)c2ccc(Cl)cc2)o1`, the inhibition of corepressor binding is -0.27%. For `COc1cc(C(=O)Nc2ncccc2C)ccc1OCC(=O)N1CCOCC1` the value was 2.79%. As for `O=C1C(=O)N(CCCN2CCOCC2)C(c2ccc([N+](=O)[O-])cc2)/C1=C(\O)c1ccc2c(c1)OCCO2` (centres undefined), the inhibition of corepressor binding was 2.15%. For `Cc1cc(C)c(C)c(S(=O)(=O)N2CCN(C(=O)c3ccc4c(=O)n5c(nc4c3)CCC5)CC2)c1C` the value was -2.52%; for `CCC(CC)C(=O)Nc1c2c(nn1-c1ccc(C)cc1)CS(=O)(=O)C2`, 0.73%; for `Cc1ccc(N2C(=O)C(CC(=O)Nc3cccc(F)c3)N(CCc3ccncc3)C2=O)cc1` (centres undefined), -1.41%.

For `C[C@H](NC(=O)c1nc[nH]c1C(=O)NCC(=O)OC(C)(C)C)c1ccccc1`, the inhibition of corepressor binding is -2.19%. As to `CC(C)CCNc1nc(N2CCCC2)c2c(c1C#N)CCN(C)C2`, the inhibition of corepressor binding was -2.99%. Regarding `Cc1ccc(C(=O)Nc2ccc(C)c(S(=O)(=O)N(C)C)c2)s1`, the inhibition of corepressor binding was -3.92%. Consider `CCCCCCSc1nsc(N)n1`, for which the inhibition of corepressor binding is 3.46%. For `Cc1ccccc1NC(=O)COc1cccc2c1CCNC2=O` the value was -2.78%. As for `Cc1cc(C)n(CC(C)NCc2c(C(=O)N3CCOCC3)nc3c(C)cccn23)n1` (centres undefined), the inhibition of corepressor binding was -0.74%. `O=[N+]([O-])c1ccc(NC(=S)N2CCN(c3ccccn3)CC2)cc1`: the inhibition of corepressor binding is 4%. As to `C/C(=N/NC(=O)CSc1ccccn1)c1ccc([N+](=O)[O-])cc1`, the inhibition of corepressor binding was 3.53%.

Regarding `COc1cc(OC)c(C(=O)N2CCCC2)cc1OC`, the inhibition of corepressor binding is 2.23%. Turning to `CC(C)(C)NC(=O)/C(=C/c1cccnc1)NC(=O)c1ccco1`, the inhibition of corepressor binding is -5.01%. For `Cc1ccc(CN(N=Nc2nonc2N)c2nonc2N)c(C)c1` the value was -0.3%; for `CCCC(=O)N1CCC(CCC(=O)NC2CC2)CC1`, 0.01%. Turning to `N#Cc1ccccc1Sc1ccccc1C(=O)OCC(=O)NC1CCCCC1`, the inhibition of corepressor binding is 26.6% (active). Consider `CCOc1cc(NC(=S)NCCCOC)c(OCC)cc1NC(=O)c1ccco1`, for which the inhibition of corepressor binding is 1.79%. With `N#C/C(=C/c1ccc(Cl)cc1)NC(=O)c1ccccc1`, the inhibition of corepressor binding was 0.97%. Then `CCN(C(=O)COC(=O)/C=C/c1nc2ccccc2s1)C1CCS(=O)(=O)C1` (centres undefined), with -1.91%; and `COc1cccc(-n2cc(C(=O)O)c3ccccc3c2=O)c1`, with 3.78%.
